ChEMBL document CHEMBL1123966, “Ring-substituted [1,2-bis(4-hydroxyphenyl)ethylenediamine]dichloroplatinum (II) complexes: compounds with a selective effect on the hormone-dependent mammary carcinoma” (1988)
Values joined by “and” are separate entries in the source; they are usually repeats but may differ in a detail not shown here. Equal entries are not always repeated.

Columns and labels:
[1] = organism: Rattus norvegicus; test: Percent of tumors with partial remission at a dose of 1.9 mg in DMBA - induced, hormone dependent mammary carcinoma in rat; assay type: functional
In short: (§1)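 DMBA-induced, hormone-dependent mammary carcinoma in Sprague-Dawley rats. Dose is per kg body weight per day, given three times a week, sc, as suspension or solution in polyethylene glycol 400/H2O 1:1, for 4 weeks. Tumors were counted at start (B) and as new tumors (NT). Outcomes were scored as % complete remission (not palpable), partial remission, no change and progression, with % change in tumor area.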

[2] = Cell growth inhibition of MXT-ER+ breast cancer cells at a dose of 0.6 mg/kg (1.5*10e-6 M/kg); assay type: functional, organism-based; parameters: dose 0.6 mg/kg; conditions: Mus musculus, Cancer cell lines
In short: (§2)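 MXT mammary carcinoma (hormone-dependent, ER+) in BDF1 mice. Doses given in olive oil, sc, three times a week, for 6 weeks. Median tumor weight was measured at the end of therapy and expressed as T/C %. Significance was by the Wilcoxon-Mann-Whitney U test.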

[3] = Cell growth inhibition of MXT-ER+ breast cancer cells at a dose of 5.3 mg/kg ([…]); assay type: functional, organism-based; parameters: dose 5.3 mg/kg; conditions: Mus musculus, Cancer cell lines; in short: as §2
[4] = Cell growth inhibition of MXT-ER+ breast cancer cells at a dose of 1.8 mg/kg (4.6 *10e-6 M/kg); assay type: functional, organism-based; parameters: dose 1.8 mg/kg; conditions: Mus musculus, Cancer cell lines; in short: as §2
[5] = Median tumor weight of MXT ER+ determined at the end of 6 week therapy at a dose of 5.3 mg/kg (1.4*10e-5 M/kg); assay type: functional, Mus musculus; in short: as §2
[6] = organism: Rattus norvegicus; test: Percent of tumors with no change at a dose of 1.9 mg in DMBA - induced hormone dependent mammary carcinoma in rat; assay type: functional; in short: as §1
[7] = tested on: Mus musculus; test: Uterotrophic effect in BDF1 mouse at a dose of 0.6 mg/kg (1.5*10e-6 M/kg); assay type: functional, Uterus
In short: (§3)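 Female BDF1 mice carrying MXT ER+ mammary carcinoma were dosed in olive oil, sc, three times a week, for 6 weeks. At the end of therapy, uterotropic effect = [uterus dry weight (mg)/body weight (g)] × 100, given as mean ± SD and as T/C % versus control. Significance was by the U test.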

[8] = organism: Rattus norvegicus; test: Percent change of in body weight at 7 day of therapy at a dose of 1.9 mg in DMBA - induced hormone dependent mammary carcinoma in rat; assay type: functional
[9] = Median tumor weight of MXT ER+ determined at the end of 6 week therapy at a dose of 0.6 mg/kg (1.5*10e-6 M/kg); assay type: functional, Mus musculus; in short: as §2
[10] = tested on: Mus musculus; test: Uterotrophic effect in BDF1 mouse at a dose of 1.8 mg/kg (4.6 *10e-6 M/kg); assay type: functional, Uterus; in short: as §3
[11] = organism: Rattus norvegicus; test: Percent change of tumor area at 28 day of therapy at a dose of 1.9 mg in DMBA - induced hormone dependent mammary carcinoma in rat; assay type: functional; in short: as §1
[12] = organism: Rattus norvegicus; test: No. of tumors occurring at a dose of 1.9 mg in DMBA - induced hormone dependent mammary carcinoma in rat; assay type: functional; in short: as §1
[13] = Median tumor weight of MXT ER+ (mammary carcinoma) determined at the end of 6 week therapy at a dose of 0.6 mg/kg (1.5*10e-6 M/kg); assay type: functional, Mus musculus; in short: as §2
[14] = organism: Rattus norvegicus; test: Percent of tumors with complete remission at a dose of 1.9 mg in DMBA - induced, hormone dependent mammary carcinoma in rat; assay type: functional; in short: as §1
[15] = organism: Mus musculus; test: (§4) Uterotrophic effect in BDF1 mouse measured as([weight of uterus (mg)/body weight (g)] *100); assay type: functional; in short: as §3
[16] = organism: Rattus norvegicus; test: Percent of tumors with progression at a dose of 1.9 mg in DMBA - induced hormone dependent mammary carcinoma in rat; assay type: functional; in short: as §1
[17] = organism: Rattus norvegicus; test: No. of tumors at the beginning of the test at dose of 1.9 in DMBA - induced, hormone dependent mammary carcinoma in 8 rat; assay type: functional; in short: as §1
[18] = tested on: MCF7S; test: Incorporation of [3H]- thymidine in hormone dependent MCF-7 breast cancer cells; assay type: functional, cell-based; conditions: Homo sapiens
[19] = tested on: MDA-MB-231; test: Incorporation of [3H]- thymidine into hormone independent MDA-MB-231 breast cancer cells; assay type: functional, cell-based; conditions: Homo sapiens
[20] = tested on: MDA-MB-231; test: Incorporation of [3H]- thymidine in hormone independent MDA-MB-231 breast cancer cells; assay type: functional, cell-based; conditions: Homo sapiens
[21] = Cell growth inhibition of MXT-ER+ breast cancer cells at a dose of 4.2 mg/kg (1.4*10^-5 M/kg); assay type: functional, organism-based; parameters: dose 4.2 mg/kg; conditions: Mus musculus, Cancer cell lines
In short: (§5)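 Hormone-dependent MXT mammary carcinoma in BDF₁ mice. Dosing was sc in water as vehicle: 1.4 mg/kg three times a week, and 4.2 mg/kg once per week. Median tumor weight was taken after 6 weeks of therapy and expressed as T/C %. Significance was tested by the Wilcoxon-Mann-Whitney U test.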

[22] = tested on: Mus musculus; test: Uterotrophic effect in BDF1 mouse at a dose of 4.2 mg/kg (1.4*10^-5 M/kg); assay type: functional, organism-based; parameters: dose 4.2 mg/kg; conditions: Uterus
In short: (§6)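 BDF1 mice bearing MXT mammary carcinoma. Dosing sc in water once per week over a 6-week therapy. Median tumor weight and uterine index ([uterus dry weight (mg)/body weight (g)] × 100) were read at the end of therapy; U test (Wilcoxon, Mann, Whitney).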

[23] = tested on: Mus musculus; test: Median tumor weight of MXT ER+ determined at the end of 6 week therapy ata dose of 2 mg/kg; assay type: functional, organism-based; parameters: dose 2 mg/kg
In short: (§7)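 BDF1 mice with hormone-dependent MXT mammary carcinoma (ER+). Equimolar dosing at 2 × 10⁻⁵ M/kg, given sc in olive oil three times a week (Mon/Wed/Fri) for 6 weeks. Median tumor weight was taken at the end of therapy and compared with controls by the Wilcoxon–Mann–Whitney U test.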

[24] = tested on: Mus musculus; test: Uterotrophic effect in BDF1 mouse at a dose of 1.4 mg/kg (4.6*10e-6M/kg); assay type: functional, organism-based; parameters: dose 1.4 mg/kg; conditions: Uterus
In short: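 BDF1 mice bearing MXT mammary carcinoma. Dosing sc in water three times a week for 6 weeks. Uterine index = [uterus dry weight (mg)/body weight (g)] × 100 (± SD), read at the end of therapy; U test.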

[25] = tested on: Mus musculus; test: Uterotrophic effect in BDF1 mouse ata dose of 2 mg/kg; assay type: functional, organism-based; parameters: dose 2 mg/kg; conditions: Uterus
In short: (§8)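 Uterus of BDF1 mice in the MXT ER+ study. Equimolar dosing at 2 × 10⁻⁵ M/kg, sc in olive oil three times a week (Mon/Wed/Fri). Uterine response = [uterus dry weight (mg)/body weight (g)] × 100, determined at the end of the 6-week therapy; U test.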

[26] = Cell growth inhibition of MXT-ER+ breast cancer cells ata dose of 2 mg/kg; assay type: functional, organism-based; parameters: dose 2 mg/kg; conditions: Mus musculus; Cancer cell lines
In short: (§9)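 Hormone-dependent MXT mammary carcinoma (ER+) model. Equimolar doses (2 × 10⁻⁵ M/kg) were given sc three times weekly (Mon, Wed, Fri) as a solution or suspension in polyethylene glycol 400/H₂O (1:1); some agents were given in olive oil. Median tumor weight was taken at the end of 6 weeks of therapy and given as T/C %. Significance was tested by the Wilcoxon-Mann-Whitney U test.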

[27] = tested on: MCF7S; test: Cell growth inhibition in hormone dependent MCF 7 breast cancer cells; assay type: functional, cell-based; conditions: Homo sapiens
[28] = tested on: MDA-MB-231; test: Cell growth inhibition in hormone independent MDA-MB-231 breast cancer cells; assay type: functional, cell-based; conditions: Homo sapiens
[29] = tested on: Mus musculus; test: Median tumor weight MXT ER+ determined at the end of 6 week therapy at a dose of 1.4 mg/kg (4.6*10e-6M/kg); assay type: functional, organism-based; parameters: dose 1.4 mg/kg; in short: as §5
[30] = organism: Mus musculus; test: as §4; assay type: functional, organism-based
[31] = Cell growth inhibition of MXT-ER+ breast cancer cells at a dose of 1.4 mg/kg (4.6*10e-6M/kg); assay type: functional, organism-based; parameters: dose 1.4 mg/kg; conditions: Mus musculus, Cancer cell lines; in short: as §5
[32] = Cell growth inhibition of MXT-ER- breast cancer cells ata dose of 2 mg/kg; assay type: functional, organism-based; parameters: dose 2 mg/kg; conditions: Mus musculus; Cancer cell lines
In short: (§10)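 Hormone-independent MXT mammary carcinoma (ER−) in mice. Equimolar doses (2 × 10⁻⁵ M/kg) were given sc three times a week (Mon, Wed, Fri) in polyethylene glycol 400/H₂O (1:1), or in olive oil for some agents. Median tumor area was measured at the end of a 2-week therapy and expressed as T/C %.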

[33] = tested on: Mus musculus; test: Median tumor weight of MXT ER+ determined at the end of 6 week therapy at a dose of 4.2 mg/kg (1.4*10^-5 M/kg); assay type: functional, organism-based; parameters: dose 4.2 mg/kg; in short: as §6
[34] = tested on: Mus musculus; test: Uterotrophic effect in BDF1 mouse at a dose of 12.9 mg/kg; assay type: functional, organism-based; parameters: dose 12.9 mg/kg; conditions: Uterus; in short: as §8
[35] = Cell growth inhibition MXT-ER- breast cancer cells at a dose of 12.9 mg/kg; assay type: functional, organism-based; parameters: dose 12.9 mg/kg; conditions: Mus musculus, Cancer cell lines; in short: as §10
[36] = Cell growth inhibition MXT-ER+ breast cancer cells at a dose of 12.9 mg/kg; assay type: functional, organism-based; parameters: dose 12.9 mg/kg; conditions: Mus musculus, Cancer cell lines; in short: as §9
[37] = tested on: Mus musculus; test: Median tumor weight of MXT (mammary carcinoma) ER+ determined at the end of 6 week therapy at a dose of 12.9 mg/kg; assay type: functional, organism-based; parameters: dose 12.9 mg/kg; in short: as §7

## NC(c1c(Cl)cc(O)cc1Cl)C(N)c1c(Cl)cc(O)cc1Cl (stereo not given)
[1]
  Tumors: 4%
[2]
  T/C: < 18%
[3]
  T/C: < 12%
[4]
  T/C: < 12%
[5]
  Med tumor weight: 61 mg
[6]
  Tumors: 7%
[7]
  T/C: <158%
[8]
  Change: -1.5%
[9]
  Med tumor weight: 62.5 mg
[10]
  T/C: 239%
[11]
  Change: 154%
[12]
  No. of tumors: 3
[13]
  Med tumor weight: 91.5 mg
[14]
  Tumors: 11%
[15]
  Effect: 134 and 201
[16]
  Tumors: 78%
[17]
  No. of tumors: 26

## CISPLATIN
[18]
  ED50: 110 nM
  T/C: 1%
[19]
  ED50: 320 nM
[20]
  T/C: 17%
[21]
  T/C: 44%
[22]
  T/C: 118%
[23]
  Med tumor weight: 15 mg
[24]
  T/C: 114%
[25]
  T/C: 114%
[26]
  T/C: 3%
[27]
  ED50: 440 nM
  T/C: 11%
[28]
  ED50: 240 nM
  T/C: 26%
[29]
  Med tumor weight: 15 mg
[30]
  Utreotropic effect: 96 and 100
[31]
  T/C: 3%
[15]
  Effect: 95
[32]
  T/C: 15%
[33]
  Med tumor weight: 222 mg

## meso-3-PtCl2(2-CF3)
[18]
  ED50: 2200 nM
  T/C: 27%
[20]
  ED50: 3200 nM
  T/C: 36%
[34]
  T/C: 100%
[35]
  T/C: 72%
[27]
  ED50: 5100 nM
  T/C: 61%
[28]
  ED50: 4000 nM
  T/C: 46%
[36]
  T/C: 78%
[15]
  Effect: 70.9
[37]
  Med tumor weight: 422 mg
